ABCB1 block = ABCB1 efflux pump inhibitors, primary screen, cell-based, multiplex, flow cytometry, ABCG2 counter-screen; ATP-dependent translocase ABCB1 (Homo sapiens), P08183; CCRF-Adr cells, JC-1 efflux; inhibition, % at 6.6 µM; 190,000 tested, 0.067% active; AID 1326, 2008; in the data active = inhibition above about 40%;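 also: higher value means more JC-1 retained so stronger ABCB1 efflux block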
Autophagy HCS = autophagy modulators in MEF cells, primary screen, imaging, high-content, MEF GFP-LC3 | MEF GFP-LC3 puncta imaging; test concentration mostly 10 µM | calls only at 10 µM (by protocol) | AID 463193, 2010 | 190,000 tested, 0.98% active;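 active = percentage of spot-positive cells more than 3 SD above its plate mean, without a fluorescence outlier flag or 80% toxicity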
MT stabilizer = microtubule stabilizers in HeLa cells, primary screen, imaging, high-content imaging | HeLa tubulin immunostaining HCS, 24 h; share of cells brighter than vehicle mean+2SD | % tubulin-high responders, % at 10 µM | 200,000 tested, 0.83% active | AID 2205, 2009;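 active = plate Z-score above 3 for both tubulin-high and condensed-nucleus cell shares, with cell loss under 80%, at 10 µM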;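 also: anti alpha tubulin signal scored within the nucleus-defined area of each cell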
bCat nuc transl = modulators of beta-catenin nuclear translocation, primary screen, imaging, HeLa cells, immunofluorescence, high-content. nuclear translocation activity, % at 5 µM. 190,000 tested, 0.3% active. AID 1665, 2009;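 active = nuclear translocation activity above 50% at 5 µM, with a well cell count of 50 or more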;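 also: per-cell ratio of nuclear to cytoplasmic median beta-catenin stain intensity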
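Technique: fluorescence imaging of beta-catenin antibody stain plus DAPI / Material: human HeLa cell line / Incubation: compound treatment 24 h, 37°C, 5% CO2 / Read-out basis: % activation of per-cell nuclear versus cytoplasmic median beta-catenin signal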
ABCG2 block = ABCG2 efflux pump inhibitors, primary screen, multiplex with ABCB1, IgMXP3 cells, flow cytometry; Broad substrate specificity ATP-binding cassette transporter ABCG2 (Homo sapiens), Q9UNQ0; JC-1 efflux; inhibition, % at 6.6 µM; 190,000 tested, 0.1% active; AID 1325, 2008;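 active = inhibition above 80%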
Target sequence (Q9UNQ0 whole entry, looked up): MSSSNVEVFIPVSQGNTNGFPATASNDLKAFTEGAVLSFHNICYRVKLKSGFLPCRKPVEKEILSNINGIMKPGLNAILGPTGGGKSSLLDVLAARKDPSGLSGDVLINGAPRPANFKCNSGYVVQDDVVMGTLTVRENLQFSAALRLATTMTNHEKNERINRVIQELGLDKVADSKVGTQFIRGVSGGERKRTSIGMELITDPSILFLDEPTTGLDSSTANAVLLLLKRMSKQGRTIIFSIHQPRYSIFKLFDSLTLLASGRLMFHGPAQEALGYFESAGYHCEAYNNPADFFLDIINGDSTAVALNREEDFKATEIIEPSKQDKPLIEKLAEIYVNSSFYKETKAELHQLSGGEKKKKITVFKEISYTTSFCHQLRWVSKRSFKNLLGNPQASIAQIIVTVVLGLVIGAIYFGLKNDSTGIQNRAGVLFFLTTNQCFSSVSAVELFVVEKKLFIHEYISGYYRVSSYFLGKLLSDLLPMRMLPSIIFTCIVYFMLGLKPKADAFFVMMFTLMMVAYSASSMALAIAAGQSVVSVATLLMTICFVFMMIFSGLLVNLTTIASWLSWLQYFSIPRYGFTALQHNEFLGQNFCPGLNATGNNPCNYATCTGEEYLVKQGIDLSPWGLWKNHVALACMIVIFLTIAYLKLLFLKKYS
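test system = two drug-resistant human cell lines, ABCG2 and ABCB1 | amount = 3 million cells/mL final, two lines in 1:1 ratio | reagent = JC-1 transporter substrate | doses = one concentration, 6.6 µM final | incubation = 10 min at 25 °C | signal = flow cytometric JC-1 green MFI at 530 nm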
Arbovirus inh = antivirals against arbovirus infection, primary screen, cell-based, full library, 10K replicate subset. arbovirus infection cell-based antiviral screen. 200,000 tested, 0.37% active. inhibition, % at 10 µM; in the data active = inhibition above about 30%
Of the large screens only hits and unclear results are named; the others gave an inactive call; ! = not active in a repeat. Rows were chosen to be rich in hits. Some 2.1% of all compounds tested hit in one or more screens of this group.

Cc1cc(C(=O)Nc2sc3c(c2C#N)CCCC3)no1	MT stabilizer 18
COc1cccc(NC(=O)Nc2cccnc2)c1	none
CC(=O)c1sc(NC(=O)c2cc(=O)c3ccccc3o2)nc1C	Autophagy HCS active
O=C(O)c1cc(-c2ccc(/C=N/Nc3ccc([N+](=O)[O-])cn3)o2)ccc1Cl	Arbovirus inh 31
O=C1CC(c2ccccc2Br)c2cc3c(cc2N1)CCC3 (stereo not given)	MT stabilizer 21
CCOc1ccccc1OCC(=O)N/N=C(\C)Cc1ccc(OC)cc1	MT stabilizer 15
CC(C)c1ccc(C2=C(O)c3ccccc3C(=O)C2=O)cc1	Arbovirus inh 33 (no result: ABCB1 block)
O=C1c2ccccc2C(=O)N1c1ccc(-c2nc3ccccc3o2)cc1	Autophagy HCS active
CN1CCN(c2ccc([N+](=O)[O-])cc2S(=O)(=O)N2CCOCC2)CC1	none (no result: bCat nuc transl)
CC(NCc1cc(Br)ccc1OCC(=O)NCc1ccccc1)c1ccccc1 (stereo not given)	Autophagy HCS active
CCc1ccc(C(=O)Nc2ccc(S(=O)(=O)Nc3nc(C)cc(C)n3)cc2)o1	Arbovirus inh 106 (no result: bCat nuc transl)
CCC(=O)Nc1cc(-c2nn(CC(=O)N3CCCCC3)c(=O)c3ccccc23)ccc1N1CCOCC1	none
Cc1cccc(CSc2cccc3cccnc23)c1	Autophagy HCS active (no result: bCat nuc transl)
O=C(Nc1nc(-c2ccccn2)cs1)c1ccc(Br)s1	Autophagy HCS active
O=C(NNC(=O)c1ccccc1Br)c1ccc(Cl)c(Cl)c1	none (no result: bCat nuc transl)
COc1cc(NC(=S)NC(=O)c2c(OC)cccc2OC)ccc1NC(=O)c1cccs1	MT stabilizer 21
CCOC(=O)c1csc(NC(=O)CC2CCCC2)n1	Arbovirus inh 30
c1ccc2c(c1)ncn2CCCOc1ccc2c(c1)CCC2	none (no result: bCat nuc transl)
CN(C)C=Nc1c(Br)cc(Br)c2nonc12	Autophagy HCS active (no result: bCat nuc transl)
CCN=C1S/C(=C\c2ccc(N3CCOCC3)cc2C)C(=O)N1CC	none (no result: ABCB1 block)
COC(=O)c1ccccc1NC(=O)CN(c1ccc(OC)cc1)S(C)(=O)=O	MT stabilizer 29
CCc1noc(C)c1C(=O)N1CCCC(C(=O)c2ccc(OC)c(F)c2)C1 (stereo not given)	none
O=C(CCSCCc1ccccn1)Nc1ccccn1	none
O=C(CCS(=O)(=O)c1cccs1)N1CCCC1	none
CCOc1ccc(-c2csc(NC(=O)CSCC(=O)O)n2)c2ccccc12	Arbovirus inh 32
CCOC(=O)c1ccc(NC(=O)Nc2ccc(Cl)cn2)cc1	none
Cc1ccc(C2c3c(C)nn(-c4ccc([N+](=O)[O-])cc4)c3N=C3C(=O)Nc4ccccc4N32)cc1 (stereo not given)	none
CC(=O)NC(=S)NNC(=O)COc1ccc([N+](=O)[O-])cc1	none
COc1ccc(-c2ccc(C#N)c(SCC(=O)Nc3sc4c(c3C#N)CCC4)n2)cc1OC	Autophagy HCS active (no result: bCat nuc transl)
COC(=O)c1[nH]c2ccc(C)cc2c1NC(=O)CN1CCN(C(=O)c2ccccc2)CC1	none (no result: bCat nuc transl)
O=C1NC(=O)/C(=C\c2ccc(Oc3ccc([N+](=O)[O-])cn3)cc2)S1	Arbovirus inh 32.9
COc1ccc(/C=C2\C(=O)N(Cc3ccc(F)cc3)CC(=O)N2Cc2ccccc2)cc1	none
O=C(/C=C/c1ccccc1F)c1ccoc1	none
Cc1ccc2c(c1)C1CCCC3C1N2CC(=O)N3Cc1ccccc1 (stereo not given)	Arbovirus inh 32
N#Cc1c(NC(=O)/C=C/c2ccco2)sc2c1CCCC2	bCat nuc transl 106
N#Cc1c(NC(=O)CSc2nnc(-c3ccccc3)o2)sc2c1CCCC2	Arbovirus inh 32
Cc1cnc(NC(=O)CCCc2nc3ccccc3s2)s1	Autophagy HCS active
C=CCn1c(C)cc(C(=O)COc2ccc(C)nc2[N+](=O)[O-])c1C	none (no result: bCat nuc transl)
O=C(O)c1cccc(Oc2ccc([N+](=O)[O-])cc2)c1	none (no result: ABCB1 block, ABCG2 block)
CCOC(=O)/C(=N\Nc1ccccc1[N+](=O)[O-])c1csc(N)n1	none
COc1ccccc1NC(=O)CSc1nnc(-c2ccc(NC(C)=O)cc2)n1C	Autophagy HCS active
COc1ccc(C(=O)N2CCN(c3ccc([N+](=O)[O-])c(NCCc4ccc(OC)c(OC)c4)c3)CC2)cc1	none
Cc1ccc(-c2c[n+]3c(n2-c2ccccc2)CCC3)cc1	none (no result: ABCB1 block, Autophagy HCS, MT stabilizer, ABCG2 block, Arbovirus inh)
Cc1ccc(/C=N/NC(=O)CCn2nc(C)cc2C)c(C)c1	MT stabilizer 27
Cc1cc(C)c2[nH]c(=O)c(CN(CC3CCCO3)C(=S)Nc3ccccc3)cc2c1 (stereo not given)	none
COc1ccccc1N1CCN(C(=O)c2oc3ccc(Br)cc3c2C)CC1	MT stabilizer 15
Cc1cc(Nc2nc(Cl)c(Cl)cc2Cl)n(-c2ccccc2)n1	MT stabilizer 17
O=C(O)COc1c(Cl)cc(/C=C2/NC(=O)NC2=O)cc1Br	none
N#C/C(=C/c1ccccc1)c1nn(CCO)c(N)c1C#N	none
O=C(CN1C(=O)CNC1=O)Nc1ccc(Cl)cc1	none (no result: ABCB1 block, Autophagy HCS, MT stabilizer, ABCG2 block, Arbovirus inh)
Cc1nc2ccc(C(=O)N3c4ccccc4CC3C)cc2s1 (stereo not given)	MT stabilizer 19.3
COc1ccc(C2c3c(oc4ccccc4c3=O)C(=O)N2CCCN2CCOCC2)cc1 (stereo not given)	none (no result: ABCB1 block, bCat nuc transl, ABCG2 block, Arbovirus inh)
O=C(Nc1ccc(Cl)cc1)NC1CCCc2ccccc21 (stereo not given)	MT stabilizer 30 (no result: bCat nuc transl)
CCCCCCC1(C)NC(=S)N(c2ccccc2)N1 (stereo not given)	none
COc1ccc2nc(-c3ccccc3)[nH]c2c1	none
CCOc1ccc(C(=O)NCC(=O)OC2CCOC2=O)cc1OCC (stereo not given)	none
COc1ccc(Br)cc1CN(C)CC(=O)Nc1cccc(S(N)(=O)=O)c1	none
O=C(COc1ccc2ccccc2c1)NNC(=O)c1cccs1	none (no result: bCat nuc transl)
CCCc1c(OCCCCc2nn[nH]n2)ccc(C(C)=O)c1O	Arbovirus inh 35!
CC(C)n1c(O)c(N=Nc2ccc(Cl)nn2)c2ccccc21	Autophagy HCS active
C=CCN1CC(O)=C(c2nc3ccccc3[nH]2)C1=N	none
COc1ccc(-c2c(C)n([O-])c3c([n+]2=O)CCCC3)cc1OC	Autophagy HCS active
